The source of these data is ChEMBL document CHEMBL2086357 (Eur J Med Chem, 2012).

One data set has as its system A549. Nature of the data set: Antiproliferative activity against human A549 cells after 96 hrs by MTT assay. In kind it is functional. The settings on record: A549, 96 h.
The subject of the next data set is LoVo. Nature of the data set: Antiproliferative activity against human LoVo cells after 96 hrs by MTT assay. It counts as functional.
In a further data set the test system is MCF7. Nature of the data set: Antiproliferative activity against human MCF7 cells after 96 hrs by MTT assay. It counts as functional. The settings on record: MCF7, 96 h.
The test system of another data set is PC-3. Nature of the data set: Antiproliferative activity against human PC3 cells after 96 hrs by MTT assay. In kind it is functional. The settings on record: PC-3, 96 h.
In data set [1] the target is Cyclin-dependent kinase 2/cyclin A (Homo sapiens) (UniProt P24941+P20248+P78396). The data set can be described thus: Inhibition of recombinant CDK2/cyclin A expressed in Sf21 cells using histone H1 as substrate at 10 uM after 10 mins by scintillation counting in presence of [32P]ATP. The essentials:
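CDK2/cyclin A was combined on ice with histone H1 substrate in kit buffer, then inhibitor was added. Prediluted ³²P-ATP with MgCl2 and cold ATP was added, and tubes were shaken for 10 min at 30 °C. Aliquots were spotted on phosphocellulose paper, washed three times in 0.75% phosphoric acid, rinsed in acetone and counted by scintillation. Percent inhibition versus an untreated control is the mean of duplicate experiments.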

The nature of data set [2]: Drug degradation in DMEM cell culture medium assessed as (E)-5-(Hydroxyimino)-10-methyl-2,3,4,5-tetrahydroazepino[3,4-b]indol-1(10H)-one at 10 to 100 nmol after 7 days by NMR analysis. In kind it is physicochemical. The settings on record: 168 h. An outline of the steps: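 Two solutions of the compound in cell culture medium (10 and 100) were held at 37 °C for seven days. They were then extracted with ethyl acetate, and breakdown was assessed by NMR.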

Another data set concerns Jurkat. The data set can be described thus: Inhibition of PMA- and PHA-stimulated IL2 production in human Jurkat T cells incubated for 30 mins prior to PMA- and PHA-stimulation by competitive enzyme immunoassay. It counts as functional, cell-based.
Another data set has as its system CCRF-CEM. Nature of the data set: Growth inhibition of human CCRF-CEM cells up to 48 hrs by trypan blue exclusion assay. It counts as functional.
Data set [3] can be described thus: Inhibition of starfish CDK1/cyclin B using histone H1 as substrate after 10 mins in presence of [gamma32P}ATP. Set-up: species or system Asteroidea.
Data set [4] deals with Cyclin-dependent kinase 2/cyclin E1 (Homo sapiens, UniProt P24941). The data set can be described thus: Inhibition of CDK2/cyclin E. In kind it is protein-complex assay.
Data set [5] concerns the target Cyclin-dependent kinase 2/cyclin A (Homo sapiens, UniProt P24941). Nature of the data set: Inhibition of CDK2/cyclin A. In kind it is protein-complex assay.

On to `Cn1c2c(c3ccccc31)C(=O)CCNC2=O`, for which the GI50 in the data set on A549 was over 100 µM; in the data set with LoVo, 36.8 µM; with MCF7 it was over 100 µM; with PC-3, over 100 µM.

In the case of `O=C1NCC/C(=N\O)c2c1[nH]c1ccc(Br)cc21`, the GI50 amounted to 63.3 µM in the data set with A549, 27.2 µM in the data set with LoVo, 54.6 µM in the data set on MCF7 and 46.2 µM in the data set with PC-3. Further, in data set [1], the inhibition worked out at 45%.

Consider `Cn1c(Br)c(Br)c2c1C(=O)NCC/C2=N\OCc1ccccc1`, for which the inhibition in [1] was found to be 22%.

On to `O=C1NCC/C(=N\OCc2ccccc2)c2c1[nH]c1ccccc21`, for which the GI50 in the data set with A549 amounted to 34.9 µM; in the data set with LoVo it was 24.3 µM; in the data set on MCF7, 28.1 µM; with PC-3, 23.4 µM. Also, the inhibition in [1] was 32%.

Turning to `O=C1NCCC(=O)c2c1[nH]c1ccccc21`, the GI50 was 97.7 µM with A549, 36.9 µM in the data set on LoVo, over 100 µM in the data set on MCF7 and over 100 µM in the data set with PC-3.

With `Cn1c2c(c3ccccc31)/C(=N/OCC1CCCCC1)CCNC2=O`, the GI50 worked out at 32.1 µM in the data set with A549, 20.5 µM in the data set with LoVo, 23.3 µM in the data set on MCF7 and 29.1 µM with PC-3. Also, the inhibition in [1] was found to be 12%. Besides, in [2], the Drug degradation entry was “Not Active”.

In the case of `O=C1NCC/C(=N\O)c2c1[nH]c1ccccc21`, the concentration for 50% growth inhibition (GI50) with A549 is over 100 µM; in the data set on LoVo it was 40.5 µM; in the data set with MCF7 it was over 100 µM; in the data set with PC-3, over 100 µM.

As for `Cn1c2c(c3ccccc31)/C(=N/O)CCNC2=O`, the GI50 was over 100 µM with A549, 51.3 µM in the data set with LoVo, over 100 µM with MCF7 and over 100 µM in the data set with PC-3.

Turning to `Cn1c2c(c3ccccc31)/C(=N/OCc1ccccc1)CCNC2=O`, the Drug degradation in [2] stood at 50%.

On to `O=C1NCC/C(=N\OCc2ccccc2)c2c1[nH]c(Br)c2Br`, for which the inhibition in data set [1] was 0%.

As to `Nc1nc(C2=C3C(=Nc4ccccc43)C(=O)NCC2)c(O)[nH]1`, the IC50 in the data set on Jurkat stood at 3.5 µM. The same compound had a GI50 with CCRF-CEM of 1.7 µM.

With `O=C1Cc2c([nH]c3ccc(Br)cc23)-c2ccccc2N1` [KENPAULLONE], in [3], the concentration for half-maximal inhibition (IC50) stood at 0.4 µM.

In the case of `NC1=NC(=O)/C(=C2\CCNC(=O)c3[nH]c(Br)cc32)N1` [HYMENIALDISINE], the IC50 came out at 0.04 µM in data set [4] and 0.07 µM in [5].

Consider `Cn1c(Br)c(Br)c2c1C(=O)NCC/C2=N\OCC1CCCCC1`, for which, in [1], the inhibition amounted to 13%.

In the case of `O=C1CCNC(=O)c2[nH]ccc21` [ALDISIN], the GI50 in the data set with A549, in the data set with LoVo, in the data set on MCF7 and with PC-3 was over 100 µM throughout.
